The list is not random: actives were taken first. Their share in the collection is about 2.2%.
APP 5UTR inh: APP translation inhibition; inhibition, % at 2 µM; AID 1285; SH-SY5Y APP 5'UTR-luciferase reporter, luminescence; 190,000 tested, 0.82% active;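 active = inhibition above a set limit, derived from the sample mean plus 3 SD, cut at about 45% in these data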
IEC-6 tox: IEC-6 cytotoxicity, counter-screen for KLF5 inhibitors; luminescence viability; inhibition, % at 5 µM; 290,000 tested, 0.78% active;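 note: 0% = plate median of test compound wells and 100% = cytotoxic reference compound wells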
bCat nuc transl: beta-catenin nuclear translocation modulation; HeLa beta-catenin nuclear translocation, immunofluorescence imaging; nuclear translocation activity, % at 5 µM; 190,000 tested, 0.3% active;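 active = nuclear translocation activity above 50% at 5 µM, with a well cell count of 50 or more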;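 note: per-cell ratio of nuclear to cytoplasmic median beta-catenin stain intensity; plate controls were DMSO negative control for no effect and GSK-3 inhibitor IX positive control for full effect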
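Assay system: human HeLa cells, native beta-catenin; doses: 5 µM primary, 0.02–20 µM confirmation; incubation: compound treatment 24 h, 37°C, 5% CO2; technique: fluorescence imaging of beta-catenin antibody stain plus DAPI; measure: % activation, nuclear-to-cytoplasmic median beta-catenin signal ratio per cell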
MT stabilizer: microtubule stabilization, imaging screen. 200,000 tested, 0.83% active. % tubulin-high responders, % at 10 µM. HeLa tubulin immunostaining HCS, 24 h; share of cells brighter than vehicle mean+2SD;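 active = plate Z-score above 3 for both tubulin-high and condensed-nucleus cell shares, with cell loss under 80%, at 10 µM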;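 note: anti alpha tubulin signal scored within the nucleus-defined area of each cell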
Ba/F3 V617F tox: loss of viability in JAK2V617F-driven Ba/F3 cells; Ba/F3 EpoR-JAK2V617F viability, ATP luminescence; inhibition, % at 5.6 µM; AID 1446; 220,000 tested, 1.1% active;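 active = inhibition above the campaign mean plus 3 SD over all tested compounds, cut at about 24% in these data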;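 note: cytokine-independent growth of Ba/F3 cells driven by EpoR plus mutant JAK2; 0% = DMSO-treated cells and 100% = JAK inhibitor I control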
BaF3 parental: reduces parental Ba/F3 cell viability, JAK2V617F counter-screen. CellTiter-Glo ATP luminescence. inhibition, % at 5.6 µM. 220,000 tested, 1.1% active. AID 1486;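 active = inhibition above a per-campaign cutoff, the mean inhibition of all tested compounds plus 3 SD, cut at about 27% in these data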;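 note: 0% = DMSO wells and 100% = JAK Inhibitor I control wells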
IEC-6 tox confirm: IEC-6 cytotoxicity, confirmation assay | shares compounds with IEC-6 tox | IEC-6 rat intestinal epithelial viability, luminescence | inhibition, % at 5 µM | 1,900 tested, 63% active | AID 1907;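 note: 0% = vehicle and 100% = reference cytotoxic drug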
Numbers without * were called inactive; . = no result given. Cut-off read from the data, not from the text of the source, unless noted: active = inhibition above about 22%; inactive = the rest.

SMILES	APP 5UTR inh	IEC-6 tox	bCat nuc transl	MT stabilizer	Ba/F3 V617F tox	BaF3 parental	IEC-6 tox confirm
NNC(=O)CCc1c[nH]c2ccccc12	-2	2	-2	3	-3	1	.
CN1C(=O)C(CC(=O)NCC2CCCCC2)SC1=Nc1ccccc1 (centres undefined)	-5	4	0	.	2	3	.
CCOc1cccc(/C=C(/C#N)c2nc3ccccc3[nH]2)c1OCC(=O)O	.	-3	.	.	.	.	.
OC(COCC1CC=CCC1)Cn1cnc2ccccc21 (centres undefined)	-13	3	.	2	0	8	.
Cc1ccc(N=Nc2c(N)[nH]n3c(=O)cc(C)nc23)cc1	2	22*	0	4	-2	0	16
C=CCNc1nnc(Cc2ccc(C(C)C)cc2)c(=O)[nH]1	.	23*	.	.	.	.	14
CC(C)COc1ccc(S(=O)(=O)n2cc(F)c(=O)[nH]c2=O)cc1	-5	85*	2	3	61*	63*	-1
O=c1[nH]c(NCc2ccco2)nnc1Cc1ccccc1Cl	12	22*	3	59*	4	12	14
CCOc1ccc(NC(=O)c2cccc3ccccc23)cc1	.	22*	.	.	.	.	14
CCc1cc(=O)oc2c(C)c(OS(C)(=O)=O)ccc12	-11	0	.	9	2	5	.
Cc1c(C(=O)OCC(=O)N2CC(=O)Nc3ccccc32)oc2ccccc12	13	2	-6	2	-1	5	.
Cc1ccc(F)c(NC(=S)Nc2cccc3ccccc23)c1	.	65*	.	.	.	.	-2
CCOc1ccc(C(=O)NC(=S)Nc2cccc(S(=O)(=O)NC3=NCCC3)c2)cc1	89*	65*	24	17*	72*	79*	46*
CC1=C(C(=O)OCc2ccc3c(c2)OCO3)C(c2ccc(F)cc2)NC(=O)N1 (centres undefined)	44	38*	14	15*	52*	31*	47*
CC(NC(=O)c1cc2c(s1)CS(=O)(=O)C2)c1ccccc1 (centres undefined)	.	2	.	.	.	.	.
OCCCNc1c2ccccc2nc2ccccc12	.	39*	.	.	.	.	26*
O=C(c1ccccc1)N1CCC(c2nc(-c3ccc(S(=O)(=O)N4CCOCC4)cc3)no2)CC1	-13	-1	-1	2	4	9	.
CCOc1ccc(CN2CCN(S(=O)(=O)c3ccc(NC(C)=O)cc3)CC2)cc1	-30	-2	1	3	0	6	.
O=C(OCC(=O)N1CCN(c2ccccc2)CC1)c1ccc[n+]([O-])c1	1	1	0	2	1	10	.
C=CCN1C(=O)N/C(=C/c2ccc(N3CCOCC3)o2)C1=O	88*	32*	-2	2	95*	78*	0
O=[N+]([O-])c1ccc(-c2cn3c(n2)CCC3)cc1	.	-10	2	.	-2	-2	.
Cc1ccc(C(=O)Sc2cccccc2=O)cc1	.	99*	.	.	.	.	101*
CCN1/C(=C/C=C/C=C/C=C/c2sc3ccccc3[n+]2CC)Sc2ccccc21	.	4	.	.	.	.	.
COCCNC(=O)C1CCCN(S(=O)(=O)c2cccc3nsnc23)C1 (centres undefined)	.	7	.	.	.	.	.
COc1cc(/C=C/C(=O)c2ccc3c(c2)OCCO3)cc(Br)c1OCC(=O)N(C)C	.	24*	.	.	.	.	17
SMILES	APP 5UTR inh	IEC-6 tox	bCat nuc transl	MT stabilizer	Ba/F3 V617F tox	BaF3 parental	IEC-6 tox confirm
Cc1sc2nc(-c3ccccn3)[nH]c(=O)c2c1-c1ccccc1	23	28*	2	3	-2	3	33*
Nc1nc(Nc2ccccc2F)nc(N2CCCC2)c1[N+](=O)[O-]	.	23*	.	.	.	.	22*
O=C(N/N=C(\c1ccccc1)c1ccccn1)c1ccccc1Cl	.	95*	.	.	.	.	58*
Nc1nn(-c2ccccc2)c(N)c1N=Nc1cccc(F)c1	.	77*	58*	.	84*	80*	59*
O=C(O)c1ccccc1NC(=O)c1ccccc1Nc1ccccc1	.	35*	.	.	.	.	11
O=C(Nc1ccc(N2CCCCC2)cc1)c1ccc([N+](=O)[O-])o1	.	80*	.	.	.	.	15
CCOC(=O)N1CCN(C(=O)c2ccc(Oc3ccc([N+](=O)[O-])cc3)cc2)CC1	-61	2	-3	6	-5	-2	.
COc1cc(C(=O)Nc2ccc(C)cc2)c2ccccc2n1	.	84*	.	.	.	.	65*
COC(=O)C1=C(C(=O)OC)[C@@H]2N(C)c3ccc(OC)cc3[C@@]23C[C@@H](C(=O)OC)N(S(=O)(=O)c2ccc(OC)cc2)C3=N1	.	.	0	.	.	.	.
CN1C2=NCCN2C(=O)c2cc(Cl)ccc21	.	6	-1	.	-3	1	.
Cc1ccc(-c2[nH]ncc2/C=C(\C#N)C(=O)NC2CCCCC2)cc1	-27	22*	1	4	5	6	18
CCOC(=O)N/N=C/c1c(C)nn(-c2cccc(C(F)(F)F)c2)c1Cl	86*	44*	13	24*	67*	42*	53*
CCN(Cc1ccccc1)C(=O)CS(=O)(=O)c1ccccc1	2	-4	-1	2	-1	0	.
CCOC(=O)c1ccccc1NC(=O)N[C@@H](C)C(=O)OC	15	-1	.	3	-2	-1	.
Cc1nnc(N/N=C/c2ccc(-c3ccc(Br)cc3)o2)n1N	-8	37*	-4	3	1	7	-11
COc1cc2[nH]c3c(=O)n4c(nc3c2cc1OC)SCCC4	-22	8	-1	3	13	3	.
O=C(c1ccc(Cl)cc1)C(CN1CCCCC1)c1ccccc1 (centres undefined)	.	22*	.	.	.	.	20
COc1ccc(S(=O)Cc2ccc(C(=O)N3CCN(c4cccc(C)c4C)CC3)o2)cc1 (centres undefined)	.	32*	.	.	.	.	37*
Nc1nnnn1/N=C/c1ccc(O)cc1	.	-3	-18	3	-1	5	.
CCCCn1c(=O)[nH]c(=O)c2c1nc(Cn1ncc(Cl)c(Cl)c1=O)n2CCC	.	102*	.	.	.	.	28*
c1ccc(CCCCNCC2COc3ccccc3O2)cc1 (centres undefined)	-20	-3	2	11	-1	6	.
Cc1cccc(NC(=O)c2cc(-c3cccnc3)nc3c(C)cccc23)n1	.	3	.	.	.	.	.
Cc1cccc(NC(=O)Cn2cc(C(=O)C3CC3)c3ccccc32)c1C	.	29*	.	.	.	.	16
COc1ccc(C(=O)Nc2ccc(NC(=O)Cc3ccccc3)cn2)cc1	.	4	.	.	.	.	.
CC(C)N1CCc2c(sc(NC(=O)c3ccc4ccccc4c3)c2C(N)=O)C1	.	18	.	.	.	.	.
O=C(NC1CC2CCCC(C1)N2Cc1cccs1)c1ccc([N+](=O)[O-])cc1 (centres undefined)	-11	1	-3	5	0	1	.
CSc1nc(N(C)NC(=O)c2ccc(Cl)cc2)c2ccccc2n1	95*	80*	19	19*	80*	78*	63*
COC(=O)c1cc(-c2c(-c3cc(OC)c(OC)c(OC)c3)noc2C)cc([N+](=O)[O-])c1	.	0	.	.	.	.	.
O=S(=O)(Nc1cc(Sc2ncn[nH]2)c(O)c2ccccc12)c1ccccc1	76*	85*	0	5	95*	99*	-4
